The subject of series [1] is L02. The series can be described thus: Toxicity in human L02 cells assessed as induction of apoptosis at 62.5 to 1000 nM incubated for 12 hrs by Annexin-V/FITC staining based FACS analysis. The format is cell-based. To be noted: l02, 12 h, 1 µM, dose 62.5-1000 nM. On the technique in general: Flow cytometry measures light scatter and fluorescence of single cells or particles in a stream.

In series [2] the test system is CNE-2. The series is described as follows: Induction of apoptosis in human CNE-2 cells assessed as late apoptosis cells level at 50 nM incubated for 12 hrs by Annexin-V/FITC staining based FACS analysis (reference value: 1.45%). Type of series: cell-based. Conditions: cne-2, 12 h, 0.05 µM.
Series [3] concerns CNE-2. The series is described as follows: Induction of apoptosis in human CNE-2 cells overexpressing HSP90 assessed as late apoptosis cells level at 70 nM incubated for 12 hrs by Annexin-V/FITC staining based FACS analysis (reference value: 2.18%). Conditions: cne-2, 12 h, 0.07 µM. Type of series: cell-based.
Series [4] concerns CNE-2. The series is described as follows: Induction of apoptosis in human CNE-2 cells assessed as late apoptosis cells level at 100 nM incubated for 12 hrs by Annexin-V/FITC staining based FACS analysis (reference value: 1.45%). Type of series: cell-based. To be noted: cne-2, 12 h, 0.1 µM.
The subject of series [5] is CNE-2. The series can be described thus: Induction of apoptosis in human CNE-2 cells assessed as Bcl-XL degradation at 70 nM incubated for 24 hrs in presence of HSP90-alpha siRNA by immunoblot analysis. Type of series: functional, cell-based. A digest of the protocol:
(§1)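 CNE2 cells were transiently transfected with Hsp90 siRNA (siHsp90-1 or siHsp90-2) at 150 nM final using Lipofectamine 2000. They were then incubated with inhibitor for 24 h and immunoblotted: RIPA lysis, 8–12% SDS-PAGE, PVDF, overnight primary antibodies, HRP secondaries, chemiluminescence, actin as loading control.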
Background: In western blotting, separated proteins are transferred to a membrane and probed.

Series [6] in a line: Binding affinity to HSP90-alpha T184G mutant (unknown origin) expressed in Escherichia coli BL21 by SPR assay. On the set-up: species or system Homo sapiens. In outline: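 SPR on a Biacore T200 at 25 °C with running buffer PBST (PBS pH 7.4, 0.005% Tween-20). Protein at 20 μg/mL in 10 mM sodium acetate pH 5.0 was immobilized on a CM5 chip, which was equilibrated overnight in PBST. Inhibitor serially diluted from 10 μM was injected at 30 μL/min with 120 s contact and 120 s dissociation.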

The test system of series [7] is CNE-2. The series can be described thus: Induction of apoptosis in human CNE-2 cells assessed as viable cells level at 500 nM incubated for 12 hrs by Annexin-V/FITC staining based FACS analysis (reference value: 96.7%). Type of series: cell-based. To be noted: read-out: Activity. In outline: (§2)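 CNE2 cells (RPMI 1640 with 10% FBS) were seeded at 5 × 10⁴ cells per well. After 24 h they were treated with compound in 0.05% DMSO for 12 h. Cells were then washed twice with PBS, pelleted, and stained in binding buffer with Annexin V-FITC and PI for flow cytometry.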

Series [8] concerns CNE-2. The series can be described thus: Antitumor activity against human CNE-2 cells xenografted in nu/nu mouse assessed as inhibition of tumor growth at 1 mg/kg, ip for 32 days. The format is functional, organism-based. To be noted: time 32.0 day. (Xenograft models place foreign cells or tissue in a host animal.)
Series [9] in a line: Half life in Kunming mouse at 2 mg/kg, iv measured up to 6 hrs by HPLC analysis. Type of series: ADME, organism-based. Conditions: in vivo. In outline: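 Male Kunming mice, 9–11 weeks old, about 23 g, four per group, were given a single 2 mg/kg dose intravenously or orally. Blood was sampled at 0, 10, 15, 30 min and 1, 2, 4, 6 h. For each sample, 40 μL plasma was deproteinized with 200 μL acetonitrile and centrifuged 10 min at 12 000 rpm before analysis.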

Series [10] concerns CNE-2. The series is described as follows: Induction of apoptosis in human CNE-2 cells assessed as necrosis cells level at 20 nM incubated for 12 hrs by Annexin-V/FITC staining based FACS analysis (reference value: 1.45%). Type of series: cell-based. Conditions: cne-2, 12 h, 0.02 µM.
Series [11] deals with CNE-2. The series is described as follows: Induction of apoptosis in human CNE-2 cells assessed as early apoptosis cells level at 100 nM incubated for 12 hrs by Annexin-V/FITC staining based FACS analysis (reference value: 1.45%). The format is cell-based. Conditions: cne-2, 12 h, 0.1 µM.
In series [12] the test system is CNE-2. The series is described as follows: Induction of apoptosis in human CNE-2 cells assessed as viable cells level at 20 nM incubated for 12 hrs by Annexin-V/FITC staining based FACS analysis (reference value: 96.7%). Type of series: cell-based. To be noted: read-out: Activity. A digest of the protocol:
as §2

Series [13] deals with CNE-2. The series can be described thus: Cytotoxicity in human CNE-2 cells assessed as reduction in cell viability incubated for 48 hrs by MTT assay. The format is cell-based. Conditions: CNE-2, 48 h. In outline:
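Cells were seeded at 3 × 10³ cells per well and grown for 24 h at 37 °C in 5% CO₂. CNE2 was grown in RPMI 1640 and HeLa and HepG2 in DMEM, each with 10% FBS and 1% penicillin/streptomycin. Cells were exposed to 0−20 μM inhibitor for 48 h, with a DMSO solvent control. MTT (0.5 mg/mL) was then added for 3 h.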

For series [14], the system named is CNE-2. The series is described as follows: Induction of apoptosis in human CNE-2 cells assessed as viable cells level at 200 nM incubated for 12 hrs by Annexin-V/FITC staining based FACS analysis (reference value: 96.7%). Conditions: read-out: Activity. The format is cell-based. A digest of the protocol: as §2
The test system of series [15] is HEK-293T. The series is described as follows: Cytotoxicity in HEK293T cells assessed as reduction in cell viability up to 20 uM incubated for 48 hrs by MTT assay. The format is cell-based. Conditions: human.
For series [16], the system named is CNE-2. The series is described as follows: Induction of apoptosis in human CNE-2 cells assessed as early apoptosis cells level at 70 nM incubated for 12 hrs by Annexin-V/FITC staining based FACS analysis (reference value: 3.1%). Type of series: cell-based. To be noted: cne-2, 12 h, 0.07 µM.
Series [17] deals with CNE2 (Homo sapiens). The series is described as follows: Induction of apoptosis in human CNE2 cells at 70 nM incubated for 12 hrs in presence of HSP90-alpha siRNA by Annexin-V/FITC staining based FACS analysis. Conditions: cne2, 12 h, 0.07 µM.
Series [18] concerns the target T1, Heat shock protein HSP 90-alpha (Homo sapiens, UniProt P07900). The series can be described thus: Binding affinity to HSP90-alpha (unknown origin) expressed in Escherichia coli BL21 by SPR assay.
Series [19] relates to CNE-2. The series can be described thus: Induction of apoptosis in human CNE-2 cells assessed as necrosis cells level at 200 nM incubated for 12 hrs by Annexin-V/FITC staining based FACS analysis (reference value: 1.45%). Type of series: cell-based. Conditions: cne-2, 12 h, 0.2 µM.
Series [20] concerns CNE2 (Homo sapiens). The series is described as follows: Induction of apoptosis in human CNE2 cells at 70 nM incubated for 12 hrs in presence of HSP90-beta siRNA by Annexin-V/FITC staining based FACS analysis. To be noted: cne2, 12 h, 0.07 µM.
The subject of series [21] is CNE-2. The series can be described thus: Induction of apoptosis in human CNE-2 cells overexpressing HSP90 assessed as necrosis cells level at 70 nM incubated for 12 hrs by Annexin-V/FITC staining based FACS analysis (reference value: 1.49%). Type of series: cell-based. Conditions: cne-2, 12 h, 0.07 µM.
Series [22] relates to CNE-2. The series can be described thus: Induction of apoptosis in human CNE-2 cells assessed as necrosis cells level at 500 nM incubated for 12 hrs by Annexin-V/FITC staining based FACS analysis (reference value: 1.45%). The format is cell-based. To be noted: cne-2, 12 h, 0.5 µM.
The target of series [23] is T1, Heat shock protein HSP 90-alpha. The series can be described thus: Inhibition of HSP90-alpha in human CNE-2 cells assessed as reduction in PKB protein levels at 70 nM incubated for 24 hrs in presence of HSP90-alpha siRNA by immunoblot analysis. The format is cell-based. A digest of the protocol: as §1
Series [24] concerns the target Heat shock protein HSP 90-beta (Homo sapiens, UniProt P08238). The series can be described thus: Inhibition of HSP90-beta (unknown origin) expressed in Escherichia coli BL21 assessed as reduction in ATPase activity in presence of PEP, NADH and ATP by pyruvate kinase/lactic dehydrogenase based coupled enzyme assay.

Calls of active or inactive are those of the source. The calls are words filed in the database; no cut-off is given here.

Heat shock protein HSP 90-beta, sequence (P08238 whole entry): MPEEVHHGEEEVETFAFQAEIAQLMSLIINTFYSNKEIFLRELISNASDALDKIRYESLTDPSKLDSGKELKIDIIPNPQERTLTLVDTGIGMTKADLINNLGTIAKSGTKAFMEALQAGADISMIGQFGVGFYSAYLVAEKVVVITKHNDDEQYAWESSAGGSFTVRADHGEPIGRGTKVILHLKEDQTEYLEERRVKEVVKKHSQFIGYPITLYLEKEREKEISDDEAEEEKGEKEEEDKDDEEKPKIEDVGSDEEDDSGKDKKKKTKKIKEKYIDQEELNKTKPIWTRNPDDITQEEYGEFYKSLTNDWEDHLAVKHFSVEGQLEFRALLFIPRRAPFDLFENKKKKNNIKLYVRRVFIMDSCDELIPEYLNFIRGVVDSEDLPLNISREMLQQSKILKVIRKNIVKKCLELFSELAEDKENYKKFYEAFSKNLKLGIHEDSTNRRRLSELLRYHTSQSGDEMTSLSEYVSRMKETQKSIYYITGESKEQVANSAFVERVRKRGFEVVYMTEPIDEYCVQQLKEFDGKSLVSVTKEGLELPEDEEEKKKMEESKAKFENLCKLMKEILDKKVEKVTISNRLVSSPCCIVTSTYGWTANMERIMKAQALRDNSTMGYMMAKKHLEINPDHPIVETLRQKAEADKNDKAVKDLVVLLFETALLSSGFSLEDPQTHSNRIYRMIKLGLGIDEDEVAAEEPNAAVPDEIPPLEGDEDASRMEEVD

One may read the Kd as the free concentration of one partner at which half of the binding sites on the other are occupied at equilibrium, for simple one-to-one binding. Usually half-life stands for the time in which the quantity being followed falls by half. A low value points to fast loss. By IC50 is commonly meant the concentration that inhibits the measured activity by half. For `CC(C)(C)c1ccc(Cn2cc(-c3cc(O)c(O)c(O)c3)nn2)cc1`, the Activity entry is on record as “Non-Toxic” in series [1]; 15.3% in [2]; 1.28% in series [3]; 15.6% in series [4]; 0.17% in [10]; 6.22% in [11]. Also, the Activity result in series [15] was “Non-Toxic”; in series [16], 13.7%; in series [17], “Non-Toxic”; in series [19] it was 0.3%; in [20], “Non-Toxic”; in series [21], 0.64%. The Activity in [22] was found to be 0.96%. Besides, the outcome in series [5] was inactive. The figures for the equilibrium dissociation constant (Kd) in [6] and in [18] were 81400 nM and 63 nM, respectively. In series [7], the viability at 0.5 µM was found to be 32%. For the same compound, in series [8], the TGI entry is “Active”. For the same compound, the half-life in [9] was 1.1 h. The viability at 0.02 µM in series [12] amounted to 93.6%. For the same compound, the results for the concentration for half-maximal inhibition (IC50) in series [13] and in [24] were 40 nM and 180 nM, respectively. In addition, the viability at 0.2 µM in series [14] amounted to 75.1%. Also, the inhibition entry in series [23] was “inactive”.

The record behind these values is ChEMBL document CHEMBL4706684, “Discovering High Potent Hsp90 Inhibitors as Antinasopharyngeal Carcinoma Agents through Fragment Assembling Approach” (J Med Chem, 2021).
